For orientation: bioavailability means dose-corrected exposure relative to a reference, in per cent. As usually defined, the half-life is the time needed for the level to fall by half in the phase considered. What is called ED50 is the dose at which the effect has come halfway, by size or by number of responders. In general, IC50 refers to the midpoint of a concentration-inhibition curve. Broadly, the inhibition is the share of the control response that was lost under treatment.

Activity calls are given as the source filed them.

Series [1] is described as follows: Oral bioavailability in mouse. Conditions: in vivo. In kind it is ADME, organism-based. Summed up:
(§1)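 Oral bioavailability (F) determined in mice and rats. Dosing vehicle 5% DMSO + 5% Cremophore.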

Series [2] deals with Mus musculus. As to the kind of experiment: Toxicity in ICR mouse assessed as induction of locomotor activity at 1 to 30 mg/kg, ip. Format: organism-based. On the set-up: dose 1-30 mg/kg, route intraperitoneal. Particulars: in vivo. Summed up:
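Locomotor activity tests in mice, run to separate antidepressant effect from hyperactivity. Compound given intraperitoneally over a dose range of 1 mg/kg to 30 mg/kg.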

Series [3] is described as follows: Half life in mouse liver microsomes. Particulars: liver microsomes.
The test system of series [4] is Mus musculus. In words: Antidepressant activity in ip dosed ICR mouse assessed as decrease in immobility time administered 1 hr before test measured for 4 mins following training for 2 mins by forced swimming test.
The next series deals with Rattus norvegicus. As to the kind of experiment: Antidepressant activity in rat assessed as decrease in immobility time at 10 mg/kg, ip by forced swimming test. More on the design: scale not given: the % may be the effect or the level left. Conditions: route intraperitoneal. Format: functional. Summed up:
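Rat forced swim test with intraperitoneal dosing at 10 mg/kg. Read-out is % decrease in immobility duration. Dosing vehicle 5% DMSO + 5% Cremophore.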

The nature of series [5]: Half life in human liver microsomes. Conditions: liver microsomes. In general terms: Microsomes from liver hold many membrane-bound enzymes, among them those of drug oxidation.
The target of series [6] is T1, Metabotropic glutamate receptor 5 (Homo sapiens, UniProt P41594). In words: Negative allosteric modulation of human mGluR5 expressed in HEK293 cells assessed as calcium mobilization by FLIPR assay. In kind it is functional, cell-based.
Target sequence in this assay (P41594 whole entry): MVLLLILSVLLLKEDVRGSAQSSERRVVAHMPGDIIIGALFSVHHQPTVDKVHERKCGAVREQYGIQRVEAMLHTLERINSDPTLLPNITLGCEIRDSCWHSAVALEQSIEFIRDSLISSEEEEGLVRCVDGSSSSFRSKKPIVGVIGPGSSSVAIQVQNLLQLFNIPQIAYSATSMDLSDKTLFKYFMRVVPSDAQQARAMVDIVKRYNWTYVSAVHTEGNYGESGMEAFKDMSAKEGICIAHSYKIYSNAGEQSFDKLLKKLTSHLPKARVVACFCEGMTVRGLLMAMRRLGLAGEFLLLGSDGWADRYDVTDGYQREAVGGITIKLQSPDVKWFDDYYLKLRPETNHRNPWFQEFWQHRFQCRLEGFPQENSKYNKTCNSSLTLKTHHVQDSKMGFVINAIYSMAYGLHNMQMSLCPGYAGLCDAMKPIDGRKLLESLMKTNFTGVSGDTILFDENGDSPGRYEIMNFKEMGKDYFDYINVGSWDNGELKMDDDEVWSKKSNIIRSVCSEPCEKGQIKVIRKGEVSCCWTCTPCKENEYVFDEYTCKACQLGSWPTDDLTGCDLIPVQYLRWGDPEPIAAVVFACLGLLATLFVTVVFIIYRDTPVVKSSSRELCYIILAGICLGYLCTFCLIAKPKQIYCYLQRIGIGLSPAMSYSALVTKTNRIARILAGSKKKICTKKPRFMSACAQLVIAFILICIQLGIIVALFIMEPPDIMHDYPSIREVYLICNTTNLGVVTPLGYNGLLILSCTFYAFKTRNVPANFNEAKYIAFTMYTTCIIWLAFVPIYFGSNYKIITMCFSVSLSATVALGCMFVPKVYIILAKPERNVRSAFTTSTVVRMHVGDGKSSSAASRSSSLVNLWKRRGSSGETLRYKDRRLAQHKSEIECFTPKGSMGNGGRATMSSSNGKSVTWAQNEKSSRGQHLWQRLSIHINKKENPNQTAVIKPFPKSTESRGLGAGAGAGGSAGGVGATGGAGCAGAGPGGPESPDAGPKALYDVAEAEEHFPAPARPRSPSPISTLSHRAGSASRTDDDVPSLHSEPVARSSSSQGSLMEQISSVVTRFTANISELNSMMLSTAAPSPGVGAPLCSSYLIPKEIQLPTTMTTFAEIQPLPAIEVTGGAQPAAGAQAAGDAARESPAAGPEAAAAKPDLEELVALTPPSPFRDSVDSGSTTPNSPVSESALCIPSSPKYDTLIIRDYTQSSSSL
The nature of series [7]: Oral bioavailability in rat. Format: ADME, organism-based. Conditions: in vivo. Summed up:
as §1

Series [8] concerns Mus musculus. In words: Antidepressant activity in ICR mouse assessed as decrease in immobility time at 10 mg/kg, po administered 1 hr before test measured for 4 mins following training for 2 mins by forced swimming test. In kind it is functional. More on the design: scale not given: the % may be the effect or the level left. Summed up:
(§2)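 Mouse forced swim test: ICR mice dosed orally 1 h before testing; 2 min training, then immobility duration recorded over 4 min. Activity expressed as % decrease in immobility duration. Mean ± SEM, n = 8; Dunnett's multiple comparisons after one-way ANOVA (p < 0.05).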

Series [9] is described as follows: Half life in rat liver microsomes. Particulars: liver microsomes.
Series [10] concerns Mus musculus. As to the kind of experiment: Antidepressant activity in ICR mouse assessed as decrease in immobility time at 50 mg/kg, po administered 1 hr before test measured for 4 mins following training for 2 mins by forced swimming test. In kind it is functional. On the set-up: scale not given: the % may be the effect or the level left. Summed up: as §2
The target of series [11] is T1, Metabotropic glutamate receptor 5. As to the kind of experiment: Negative allosteric modulation of human mGluR5 expressed in HEK293 cells assessed as calcium mobilization at 2 uM by FLIPR assay. In kind it is functional, cell-based. For orientation: Calcium flux is commonly read through the fluorescence of an indicator in the cells.
Target sequence in this assay (P41594 21-1212 limits assumed): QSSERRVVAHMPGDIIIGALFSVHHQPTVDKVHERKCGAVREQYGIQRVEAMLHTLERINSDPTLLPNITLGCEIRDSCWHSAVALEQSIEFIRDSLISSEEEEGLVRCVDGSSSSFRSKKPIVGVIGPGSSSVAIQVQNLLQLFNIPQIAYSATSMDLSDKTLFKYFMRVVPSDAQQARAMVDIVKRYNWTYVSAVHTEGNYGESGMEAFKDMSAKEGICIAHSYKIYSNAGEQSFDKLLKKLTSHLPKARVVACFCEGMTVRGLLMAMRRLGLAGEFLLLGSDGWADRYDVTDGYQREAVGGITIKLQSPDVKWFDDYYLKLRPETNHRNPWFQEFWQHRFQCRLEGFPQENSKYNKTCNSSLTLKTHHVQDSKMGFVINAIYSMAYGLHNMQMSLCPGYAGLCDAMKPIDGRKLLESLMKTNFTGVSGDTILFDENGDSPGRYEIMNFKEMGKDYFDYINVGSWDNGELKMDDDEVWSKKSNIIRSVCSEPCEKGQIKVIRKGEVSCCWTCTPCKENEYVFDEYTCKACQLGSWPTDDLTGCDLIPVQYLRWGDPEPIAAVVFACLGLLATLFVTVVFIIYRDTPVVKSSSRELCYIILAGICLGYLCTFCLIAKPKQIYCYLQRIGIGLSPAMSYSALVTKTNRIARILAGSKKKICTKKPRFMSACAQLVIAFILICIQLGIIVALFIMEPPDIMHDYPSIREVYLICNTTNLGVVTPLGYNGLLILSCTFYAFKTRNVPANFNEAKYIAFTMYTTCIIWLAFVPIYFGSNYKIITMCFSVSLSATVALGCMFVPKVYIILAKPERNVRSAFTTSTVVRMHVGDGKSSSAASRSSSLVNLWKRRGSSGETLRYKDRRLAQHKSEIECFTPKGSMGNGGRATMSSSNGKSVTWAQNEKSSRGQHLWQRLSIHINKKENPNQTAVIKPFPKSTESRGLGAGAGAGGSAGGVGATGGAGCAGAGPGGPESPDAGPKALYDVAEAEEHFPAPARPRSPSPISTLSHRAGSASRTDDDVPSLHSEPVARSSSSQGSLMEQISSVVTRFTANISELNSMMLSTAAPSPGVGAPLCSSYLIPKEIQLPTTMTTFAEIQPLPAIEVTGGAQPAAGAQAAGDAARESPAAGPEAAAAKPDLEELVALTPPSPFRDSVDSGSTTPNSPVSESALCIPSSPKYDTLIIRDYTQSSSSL
In the next series the target is Cytochrome P450 2D6 (Homo sapiens, UniProt P10635). In words: Inhibition of CYP2D6 (unknown origin) at 10 uM. Format: ADME.
The nature of series [12]: Intrinsic clearance in human hepatocytes assessed per 10^6 cells. In kind it is ADME, cell-based, Hepatocyte. Particulars: read-out: CLH.
The target in another series is hERG (KCNH2) (Homo sapiens, UniProt Q12809). As to the kind of experiment: Inhibition of human ERG at 10 uM.
A further series concerns the target Cytochrome P450 2C9 (Homo sapiens, UniProt P11712). As to the kind of experiment: Inhibition of CYP2C9 (unknown origin) at 10 uM. Format: ADME.
For series [13], the target named is Metabotropic glutamate receptor 1 (Homo sapiens) (UniProt Q13255). As to the kind of experiment: Inhibition of mGluR1 (unknown origin) at 10 uM.
Sequence of Metabotropic glutamate receptor 1 (Homo sapiens) (Q13255 19-1194 limits assumed): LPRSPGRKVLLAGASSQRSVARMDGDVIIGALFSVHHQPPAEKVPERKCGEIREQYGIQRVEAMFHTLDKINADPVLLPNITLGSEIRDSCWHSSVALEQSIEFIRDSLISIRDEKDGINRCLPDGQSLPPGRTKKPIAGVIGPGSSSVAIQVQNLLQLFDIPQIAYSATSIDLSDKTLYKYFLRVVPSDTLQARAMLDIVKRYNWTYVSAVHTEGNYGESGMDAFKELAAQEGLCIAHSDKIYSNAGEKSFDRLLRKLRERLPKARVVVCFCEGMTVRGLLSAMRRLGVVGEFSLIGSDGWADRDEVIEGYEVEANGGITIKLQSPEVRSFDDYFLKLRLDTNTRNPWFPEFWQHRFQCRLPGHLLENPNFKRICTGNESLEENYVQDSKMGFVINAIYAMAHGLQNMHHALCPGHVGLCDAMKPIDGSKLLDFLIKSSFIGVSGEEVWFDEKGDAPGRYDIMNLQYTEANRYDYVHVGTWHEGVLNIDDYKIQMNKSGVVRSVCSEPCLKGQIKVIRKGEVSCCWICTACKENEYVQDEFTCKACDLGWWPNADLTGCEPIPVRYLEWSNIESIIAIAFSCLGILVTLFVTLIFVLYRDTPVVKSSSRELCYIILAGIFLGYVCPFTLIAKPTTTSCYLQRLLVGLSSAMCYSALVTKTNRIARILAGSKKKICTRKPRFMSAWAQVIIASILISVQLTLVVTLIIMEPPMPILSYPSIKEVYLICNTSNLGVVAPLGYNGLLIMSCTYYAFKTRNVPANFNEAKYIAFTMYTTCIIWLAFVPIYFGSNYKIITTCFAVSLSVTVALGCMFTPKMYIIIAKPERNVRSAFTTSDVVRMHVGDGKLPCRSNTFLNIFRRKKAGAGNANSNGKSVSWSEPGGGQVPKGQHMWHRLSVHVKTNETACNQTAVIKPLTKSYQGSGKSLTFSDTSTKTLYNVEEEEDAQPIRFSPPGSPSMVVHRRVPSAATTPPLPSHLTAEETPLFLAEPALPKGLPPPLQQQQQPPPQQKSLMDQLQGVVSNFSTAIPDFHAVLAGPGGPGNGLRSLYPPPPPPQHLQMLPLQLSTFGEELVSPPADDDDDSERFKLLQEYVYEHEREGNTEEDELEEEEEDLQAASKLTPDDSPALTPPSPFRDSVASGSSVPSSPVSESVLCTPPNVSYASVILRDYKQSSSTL
A further series concerns the target Cytochrome P450 3A4 (Homo sapiens, UniProt P08684). In words: Inhibition of CYP3A4 (unknown origin) at 10 uM. Format: ADME.
Series [14] can be described thus: Ratio of drug level in brain to plasma in Sprague-Dawley rat at 10 mg/kg, ip after 1 hr. On the set-up: dose 10 mg/kg, route intraperitoneal. Format: ADME, organism-based. Particulars: brain and plasma, read-out: BPR. Summed up:
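Sprague–Dawley rats given a single 10 mg/kg intraperitoneal dose. Plasma and brain concentrations measured 1 h after dosing and expressed as a brain/plasma ratio.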

The target in another series is Cytochrome P450 2C19 (Homo sapiens, UniProt P33261). As to the kind of experiment: Inhibition of CYP2C19 (unknown origin) at 10 uM. Format: ADME.
The target in the next series is Cytochrome P450 1A2 (Homo sapiens, UniProt P05177). As to the kind of experiment: Inhibition of CYP1A2 (unknown origin) at 10 uM. In kind it is ADME.
Series [15] is described as follows: Half life in rat plasma. Format: ADME, cell-free.
The target of series [16] is T1, Metabotropic glutamate receptor 5. As to the kind of experiment: Negative allosteric modulation of human mGluR5 expressed in HEK293 cells assessed as calcium mobilization at 10 uM by FLIPR assay. Format: functional, cell-based.
Target sequence in this assay (P41594 21-1212 limits assumed): as the sequence (P41594 21-1212 limits assumed) above
Series [17] deals with Adenosine receptor A2a (Homo sapiens) (UniProt P29274). As to the kind of experiment: Inhibition of adenosine A2A receptor (unknown origin) at 10 uM.
In series [18] the target is Alpha-1D adrenergic receptor (Homo sapiens) (UniProt P25100). As to the kind of experiment: Inhibition of adrenergic alpha1D receptor (unknown origin) at 10 uM.
The target in series [19] is Sodium-dependent serotonin transporter (Homo sapiens) (UniProt P31645). As to the kind of experiment: Inhibition of SERT (unknown origin) at 10 uM.
Sequence of Sodium-dependent serotonin transporter (Homo sapiens) (P31645 whole entry, looked up): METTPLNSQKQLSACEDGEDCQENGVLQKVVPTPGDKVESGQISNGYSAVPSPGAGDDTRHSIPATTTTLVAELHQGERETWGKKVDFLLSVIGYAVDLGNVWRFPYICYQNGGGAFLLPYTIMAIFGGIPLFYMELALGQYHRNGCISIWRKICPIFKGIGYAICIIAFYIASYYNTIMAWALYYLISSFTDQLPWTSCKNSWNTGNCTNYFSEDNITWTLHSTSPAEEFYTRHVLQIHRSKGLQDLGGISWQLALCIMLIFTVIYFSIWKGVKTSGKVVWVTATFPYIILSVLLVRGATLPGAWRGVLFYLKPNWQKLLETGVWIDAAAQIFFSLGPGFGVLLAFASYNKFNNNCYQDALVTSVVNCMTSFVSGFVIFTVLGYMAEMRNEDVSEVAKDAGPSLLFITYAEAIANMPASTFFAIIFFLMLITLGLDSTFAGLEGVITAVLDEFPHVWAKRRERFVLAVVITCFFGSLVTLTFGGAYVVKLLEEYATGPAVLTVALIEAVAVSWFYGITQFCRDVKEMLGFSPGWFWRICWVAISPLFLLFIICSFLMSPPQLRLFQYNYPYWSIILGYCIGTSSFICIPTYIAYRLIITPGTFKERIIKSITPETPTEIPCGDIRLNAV
Series [20] concerns the target Muscarinic acetylcholine receptor M1 (Homo sapiens) (UniProt P11229). In words: Inhibition of muscarinic M1 receptor (unknown origin) at 10 uM.
Series [21] addresses Sodium-dependent dopamine transporter (Homo sapiens) (UniProt Q01959). As to the kind of experiment: Inhibition of DAT (unknown origin) at 10 uM.
Series [22] has as its target Amine oxidase [flavin-containing] A (Homo sapiens, UniProt P21397). In words: Inhibition of MAO-A (unknown origin) at 10 uM.
The target in series [23] is Amine oxidase [flavin-containing] B (Homo sapiens, UniProt P27338). As to the kind of experiment: Inhibition of MAO-B (unknown origin) at 10 uM.
The target of series [24] is Sodium-dependent noradrenaline transporter (Homo sapiens) (UniProt P23975). In words: Inhibition of NET (unknown origin) at 10 uM.
The target in series [25] is Histamine H1 receptor (Homo sapiens) (UniProt P35367). As to the kind of experiment: Inhibition of histamine H1 receptor (unknown origin) at 10 uM.
Series [26] has as its target Muscarinic acetylcholine receptor M2 (Homo sapiens) (UniProt P08172). In words: Inhibition of muscarinic M2 receptor (unknown origin) at 10 uM.
The target in series [27] is 5-hydroxytryptamine receptor 2C (Homo sapiens) (UniProt P28335). In words: Inhibition of 5-HT2C receptor (unknown origin) at 10 uM.

Sequence of Cytochrome P450 3A4 (P08684 whole entry): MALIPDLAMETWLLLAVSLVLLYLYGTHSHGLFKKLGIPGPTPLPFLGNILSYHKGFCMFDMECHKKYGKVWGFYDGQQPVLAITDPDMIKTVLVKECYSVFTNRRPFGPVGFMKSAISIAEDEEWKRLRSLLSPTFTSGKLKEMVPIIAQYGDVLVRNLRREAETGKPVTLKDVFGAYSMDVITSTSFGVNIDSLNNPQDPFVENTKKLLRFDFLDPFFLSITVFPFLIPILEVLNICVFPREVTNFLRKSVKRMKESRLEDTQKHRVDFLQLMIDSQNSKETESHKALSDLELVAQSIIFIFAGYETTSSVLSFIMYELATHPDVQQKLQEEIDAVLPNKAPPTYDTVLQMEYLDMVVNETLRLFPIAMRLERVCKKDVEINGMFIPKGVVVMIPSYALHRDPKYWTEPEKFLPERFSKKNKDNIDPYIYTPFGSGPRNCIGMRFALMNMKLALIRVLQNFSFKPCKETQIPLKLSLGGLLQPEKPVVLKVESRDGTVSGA

Regarding `Cc1cccc(NC(=O)c2nn(C)c(-c3ccc(F)cc3)c2C)n1`, the bioavailability in [1] was 31%; in series [7] it was < 2%. In addition, the Activity entry in the series on Mus musculus [2] is “Non-toxic”; in the series on Rattus norvegicus, 10.9%; in the series on Mus musculus [8], 61.1%. Further, the half-life worked out at 0.6 h in [3], 1.37 h in series [5] and 0.933 h in [9]. Further, in the series with Mus musculus [4], the 50% effective dose (ED50) was found to be 1.1 mg/kg. Further, the half-maximal inhibitory concentration (IC50) in series [6] is 1.1 nM.

For the molecule `Fc1ccc2nc(CCC#Cc3ccccn3)cn2c1` [DIPRAGLURANT], the Activity in the series on Mus musculus [10] came out at 44.3%. In series [6], the concentration for half-maximal inhibition (IC50) worked out at 20 nM.

As for `Cc1cccc(NC(=O)c2nn(C)c(OC3CCNCC3)c2C)n1`, in series [11], the inhibition is 5.6%.

`Cc1nc(C(=O)Nc2ccnc(Cl)n2)c(C)n1-c1ccc(F)cc1`: the “inhibition (INH)” value at Cytochrome P450 2D6, against Cytochrome P450 2C9, against Cytochrome P450 3A4, against Cytochrome P450 2C19 and on Cytochrome P450 1A2 was “Not Active” in each case. Further, the hepatocyte CLint in [12] was 0.99 µL/min/1e6 cells. Besides, the half-life in [3] turned out to be 4.63 h; in series [5], 4.72 h; in series [9], 2.75 h. For the same molecule, at 10 µM the inhibition against hERG (KCNH2) was 13%. Also, the inhibition in [13] was determined as 10%. Moreover, in series [6], the 50% inhibitory concentration (IC50) came to 40.4 nM. In addition, the Activity with Mus musculus [8] was determined as 65.3%. In addition, the Kp at 1 h in series [14] was determined as 1.63.

As to `Cc1cccc(NC(=O)c2cc(-c3ccccc3)n(C)n2)n1`, the IC50 in series [6] is 95 nM. Besides, the half-life in [15] was < 1 h.

`Cc1cccc(NC(=O)c2nn(C)c(-c3ccccc3)c2-c2ccccc2)n1`: the inhibition in series [16] is 26%.

Turning to `Cc1cccc(NC(=O)c2nn(C)c(-c3ccccc3)c2C)n1`, the inhibition result in series [17], in series [18], in [19], in series [20], in [25] and in series [26] was “inactive” each time. In addition, the Activity in the series with Mus musculus [10] worked out at 53.3%. For the same molecule, the half-life in series [3] is 0.3 h; in series [5], 1.1 h; in [15] it was > 3 h; in series [9], 0.4 h. The IC50 in series [6] is 4.4 nM. For the same molecule, the results for the inhibition in series [21], in [24] and in series [27] were 60%, 63% and 66%, respectively. The “inhibition (INH)” value in series [22] and in [23] was “Not Active” each time.

These data come from ChEMBL document CHEMBL2346654, “Discovery of biological evaluation of pyrazole/imidazole amides as mGlu5 receptor negative allosteric modulators” (Bioorg Med Chem Lett, 2013).
